Our source for the IC50 and inhibition values is ChEMBL document CHEMBL1143430, “Synthesis and free radical scavenging activity of some new spiropyranocoumarins” (Bioorg Med Chem Lett, 2008).

For test [1], the system named is Radical scavenging activity. Put plainly: Antioxidant activity assessed as DPPH free radical scavenging activity after 20 mins. The format is functional. An outline of the steps:
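Test compound at 5–200 μM mixed with an equal volume of 200 μM DPPH in ethanol, incubated 20 min at room temperature; absorbance read at 517 nm (also at 30, 45 and 60 min). IC50 = concentration giving 50% inhibition of 200 μM DPPH, from linear regression over at least five concentrations in triplicate; mean ± SD of at least three experiments.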

Test [2] in a line: Antioxidant activity assessed as inhibition of xanthine-xanthine oxidase generated superoxide anion radical production at 0.5 mM. The format is functional. In short, it runs like this: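 Superoxide generated enzymically by xanthine oxidase (0.07 U ml⁻¹, added to start the reaction) with 200 μM xanthine and 600 μM NBT in 0.1 phosphate buffer, pH 7.4. Read-out was the NBT reduction product.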

Regarding `O=c1cc(O)c2ccc3c(c2o1)[C@@H](O)[C@@H](O)C1(O3)C2CC3CC(C2)CC1C3` (some centres not stated), the IC50 (as a rule, the concentration at which inhibition is half-maximal) in test [1] came to 166 µM. Besides, the inhibition (commonly the share of the control response that was lost under treatment) in test [2] turned out to be 48.3%.

Regarding `O=c1cc(O)c2ccccc2o1` [4-HYDROXYCOUMARINS], in test [1], the IC50 was found to be 124 µM. For the same compound, the inhibition in test [2] worked out at 19.4%.

As for `O=c1cc(O)c2ccc3c(c2o1)C=CC1(O3)C2CC3CC(C2)CC1C3` (configuration not stated), in test [1], the IC50 came to 130 µM. The inhibition in test [2] was determined as 37.3%.

With `O=c1cc(O)c2ccc3c(c2o1)C=CC1(CCCC1)O3`, in test [1], the IC50 amounted to 182 µM. Also, in test [2], the inhibition is less than 10%.

For the compound `O=c1cc(O)c2ccc3c(c2o1)[C@@H](O)[C@@H](O)C1(CCCC1)O3`, the IC50 in test [1] amounted to 97.8 µM. Also, the inhibition in test [2] was determined as 63.5%.

On to `O=c1cc(O)c2ccc3c(c2o1)C=CC1(CCCCC1)O3`, for which, in test [1], the IC50 is 201 µM. For the same compound, the inhibition in test [2] is less than 10%.

For the compound `O=c1cc(O)c2ccc3c(c2o1)[C@@H](O)[C@@H](O)C1(CCCCC1)O3`, the IC50 in test [1] is 161 µM. The inhibition in test [2] came out at 51.7%.

With `Cc1cc(C(C)(C)C)c(O)c(C(C)(C)C)c1` [BUTYLATED HYDROXYTOLUENE], the IC50 in test [1] stood at 83.8 µM.

As to `Oc1ncnc2[nH]ncc12`, the inhibition in test [2] worked out at 42.3%.

In the case of `O=c1cc(O)c2ccc3c(c2o1)[C@@H](O)[C@@H](O)C1(CCCCCC1)O3`, the IC50 in test [1] was 158 µM. Besides, in test [2], the inhibition was 35.8%.

Take `O=c1ccc2ccc(O)cc2o1` [UMBELLIFERONE]: the IC50 in test [1] is more than 400 µM. The inhibition in test [2] was found to be 32.6%.

As for `O=c1cc(O)c2ccc3c(c2o1)C=CC1(CCCCCC1)O3`, the IC50 in test [1] amounted to 202 µM. The inhibition in test [2] is less than 10%.
